Here are results for 20 compounds from ChEMBL document CHEMBL3875168, “Synthesis and apoptosis inducing studies of triazole linked 3-benzylidene isatin derivatives” (Eur J Med Chem, 2016).

Series [1] is described as follows: Cytotoxicity against human PC3 cells assessed as cell growth inhibition after 48 hrs by MTT assay. The class given is functional, cell-based. The settings on record: PC-3, 48 h. In outline: (§1)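 Cell lines (NCCS) grown in DMEM or RPMI with 10% FBS and antibiotic-antimycotic at 37 °C, 5% CO2, 90% humidity. Cells seeded at 3-5×10^3 per well, treated 48 h with serial dilutions in medium beside vehicle control. Medium replaced with MTT (0.5 mg/mL) for 4 h, absorbance read at 570 nm. IC50 taken from concentration-response curves; sunitinib served as reference.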

The nature of series [2]: Cytotoxicity against human MDA-MB-231 cells assessed as cell growth inhibition after 48 hrs by MTT assay. The class given is functional, cell-based. The following applies: MDA-MB-231, 48 h. An outline of the steps:
as §1
Background: Formazan colour is commonly taken as a measure of viable cells.

The nature of series [3]: Cytotoxicity against human A549 cells assessed as cell growth inhibition after 48 hrs by MTT assay. The settings on record: A549, 48 h. The class given is functional, cell-based. In outline: as §1
A short description of series [4]: Cytotoxicity against human DU145 cells assessed as cell growth inhibition after 48 hrs by MTT assay. The class given is functional, cell-based. The settings on record: DU-145, 48 h. In outline: as §1
The nature of series [5]: Cytotoxicity against human BT549 cells assessed as cell growth inhibition after 48 hrs by MTT assay. The class given is functional, cell-based. The settings on record: BT-549, 48 h. An outline of the steps:
as §1

The nature of series [6]: Cytotoxicity against human HeLa cells assessed as cell growth inhibition after 48 hrs by MTT assay. The class given is functional, cell-based. In outline:
as §1

Series [7] is described as follows: Cytotoxicity against human RWPE1 cells assessed as cell growth inhibition after 48 hrs by MTT assay. The class given is toxicity, cell-based, RWPE-1.

In general, IC50 refers to the point on the concentration scale where inhibition reaches its midpoint. With `COc1ccc(Cc2ccc3c(c2)/C(=C\c2cccc(OCc4cn(Cc5ccccc5)nn4)c2)C(=O)N3)cc1`, the IC50 in series [1] is 32.2 µM; in series [2], > 50 µM; in series [3], > 50 µM; in series [4], > 50 µM; in series [5], > 50 µM.
For `COc1ccc(Cc2ccc3c(c2)/C(=C/c2cccc(OCc4cn(Cc5ccccc5)nn4)c2)C(=O)N3)cc1`, the IC50 in series [1] was > 50 µM; in series [6], 7.7 µM; in series [2] it was 20.4 µM; in series [3] it was 30.5 µM; in series [4] it was 6.7 µM; in series [5], 36 µM.
Turning to `Cc1ccc(C(C#Cc2ccccc2)c2ccc3c(c2)/C(=C\c2cccc(OCc4cn(Cc5ccccc5)nn4)c2)C(=O)N3)cc1` (centres undefined), the IC50 in series [1] was > 50 µM; in series [6] it was 32.8 µM; in series [3], 36.6 µM; in series [4], 28.9 µM; in series [5], > 50 µM.
As to `COc1cc(Cn2cc(COc3cccc(/C=C4/C(=O)Nc5ccccc54)c3)nn2)cc(OC)c1`, the half-inhibitory concentration (IC50) stood at 37.1 µM in series [1]; 22 µM in series [6]; 11.7 µM in series [2]; 26.7 µM in series [3]; 25.6 µM in series [4].
Turning to `O=C1Nc2ccc([N+](=O)[O-])cc2/C1=C\c1cccc(OCc2cn(Cc3ccccc3)nn2)c1`, the IC50 in series [1], in series [6], in series [2], in series [3] and in series [5] was > 50 µM throughout.
Take `Cc1ccc(C(C#Cc2ccccc2)c2ccc3c(c2)/C(=C/c2cccc(OCc4cn(Cc5ccccc5)nn4)c2)C(=O)N3)cc1` (centres undefined): the IC50 in series [1], in series [6], in series [2], in series [3], in series [4] and in series [5] was > 50 µM each time.
Turning to `O=C1Nc2ccccc2/C1=C/c1cccc(OCc2cn(Cc3ccccc3)nn2)c1`, the IC50 in series [1] was 34.5 µM; in series [3], 31.5 µM; in series [5], > 50 µM.
Consider `O=C1Nc2cc(Cl)ccc2/C1=C\c1cccc(OCc2cn(Cc3ccccc3)nn2)c1`, for which the IC50 in series [1] was > 50 µM; in series [6], > 50 µM; in series [2], > 50 µM; in series [3], > 50 µM; in series [4], 20.1 µM; in series [5] it was > 50 µM.
With `O=Cc1cccc(OCc2cn(Cc3ccccc3)nn2)c1`, the half-maximal inhibitory concentration (IC50) in series [1], in series [6], in series [2], in series [3], in series [4] and in series [5] was > 50 µM throughout.
For `O=C1Nc2ccccc2/C1=C\c1cccc(OCc2cn(Cc3ccccc3)nn2)c1`, the IC50 in series [1] was 29.5 µM; in series [6] it was 32.3 µM; in series [3] it was > 50 µM; in series [4] it was 31.7 µM; in series [5] it was > 50 µM.
`O=C1Nc2ccc(F)cc2/C1=C\c1cccc(OCc2cn(Cc3ccccc3)nn2)c1`: the IC50 in series [1], in series [6], in series [2], in series [3] and in series [5] was > 50 µM throughout.
Turning to `O=C1Nc2ccc(C(c3ccccc3)c3ccccc3)cc2/C1=C\c1cccc(OCc2cn(Cc3ccccc3)nn2)c1`, the IC50 in series [1], in series [6], in series [2], in series [3], in series [4] and in series [5] was > 50 µM throughout.
With `COc1cc(Cn2cc(COc3cccc(/C=C4\C(=O)Nc5ccccc54)c3)nn2)cc(OC)c1`, the IC50 in series [1] is 31.7 µM; in series [6], 33.8 µM; in series [2], > 50 µM; in series [3], 43.3 µM; in series [5], > 50 µM.
For `O=C1Nc2ccc(Cl)cc2/C1=C/c1cccc(OCc2cn(Cc3ccccc3)nn2)c1`, the IC50 in series [1] is > 50 µM; in series [3], > 50 µM; in series [4] it was 24.2 µM.
Turning to `O=C1Nc2cc(Br)ccc2/C1=C\c1cccc(OCc2cn(Cc3ccccc3)nn2)c1`, the IC50 in series [1] is > 50 µM; in series [3] it was 9.6 µM; in series [4], 5.7 µM; in series [5] it was > 50 µM.
In the case of `CCN(CC)CCNC(=O)c1c(C)[nH]c(/C=C2\C(=O)Nc3ccc(F)cc32)c1C` [SUNITINIB], the half-inhibitory concentration (IC50) in series [1] amounted to 12.6 µM; in series [6], 10.4 µM; in series [2] it was 7.4 µM; in series [4], 16.3 µM. Besides, the half-inhibitory concentration (IC50) at 48 h in series [7] was determined as 25.2 µM.
Take `O=C1Nc2ccc(C(=O)c3ccccc3)cc2/C1=C\c1cccc(OCc2cn(Cc3ccccc3)nn2)c1`: the 50% inhibitory concentration (IC50) in series [1], in series [6], in series [2], in series [3], in series [4] and in series [5] was > 50 µM throughout.
Regarding `O=C1Nc2ccc(Br)cc2/C1=C/c1cccc(OCc2cn(Cc3ccccc3)nn2)c1`, the IC50 was > 50 µM in series [1]; > 50 µM in series [6]; > 50 µM in series [2]; > 50 µM in series [3]; 35.1 µM in series [4]; > 50 µM in series [5].
For the compound `CC(=O)c1ccc2c(c1)/C(=C\c1cccc(OCc3cn(Cc4ccccc4)nn3)c1)C(=O)N2`, the IC50 in series [1], in series [6], in series [2], in series [3], in series [4] and in series [5] was > 50 µM throughout.
On to `CC(=O)c1ccc2c(c1)/C(=C/c1cccc(OCc3cn(Cc4ccccc4)nn3)c1)C(=O)N2`, for which the IC50 in series [1] was > 50 µM; in series [6], > 50 µM; in series [2] it was > 50 µM; in series [3], 36.3 µM; in series [4], > 50 µM; in series [5], > 50 µM.
